# Experimental data taken from ChEMBL document CHEMBL4177702, “Design and synthesis of aminoester heterodimers containing flavone or chromone moieties as modulators of P-glycoprotein-based multidrug resistance (MDR)” (Bioorg Med Chem, 2018).
# Active and inactive are the calls of the source. The calls are words filed in the database; no cut-off is given here.
# Species on record: Homo sapiens
# Assay: (§1) Inhibition of P-gp in human K562/Dox cells assessed as increase in nuclear accumulation of pirarubicin by spectrofluorometric assay
# Type: cell-based
# Settings: not given
row,SMILES,I50
1,COc1cc(/C=C/C(=O)OCCOCCN(C)CCOCCOC(=O)c2cc(=O)c3c(O)cc(O)cc3o2)cc(OC)c1OC,inactive

# Test system: not listed separately
# Assay: as §1
# Type: cell-based
# Settings: read-out: I50
row,SMILES,IC50 [nM]
1,COc1cc(/C=C/C(=O)OCCCCCN(C)CCCCCOC(=O)COc2ccc(-c3cc(=O)c4c(O)cc(O)cc4o3)cc2)cc(OC)c1OC,960
2,COc1cc(/C=C/C(=O)OCCCCCN(C)CCCCCOC(=O)c2cc(=O)c3c(O)cc(O)cc3o2)cc(OC)c1OC,2430
3,COc1cc(/C=C/C(=O)OCCCCCNCCCCCOC(=O)COc2ccc(-c3cc(=O)c4ccccc4o3)cc2)cc(OC)c1OC,1320
4,COc1cc(/C=C/C(=O)OCCOCCN(C)CCOCCOC(=O)COc2ccc(-c3cc(=O)c4ccccc4o3)cc2)cc(OC)c1OC,1230
5,COc1cc(OC)c2c(=O)cc(C(=O)OCCCCCN(C)CCCCCOC(=O)/C=C/c3cc(OC)c(OC)c(OC)c3)oc2c1,1320
6,COc1cc(/C=C/C(=O)OCCCCCN(CCCCCOC(=O)COc2ccc(-c3cc(=O)c4ccccc4o3)cc2)Cc2ccccc2)cc(OC)c1OC,430
7,COc1cc(/C=C/C(=O)OCCCCCN(C)CCCCCOC(=O)c2cc(=O)c3c(O)cccc3o2)cc(OC)c1OC,350
8,COc1cc(/C=C/C(=O)OCCCCCN(C)CCCCCOC(=O)COc2ccc(-c3cc(=O)c4ccccc4o3)cc2)cc(OC)c1OC,340
9,COc1cc(/C=C/C(=O)OCCCCCN(C)CCCCCOC(=O)c2cc(=O)c3c(OC)cccc3o2)cc(OC)c1OC,3500

# Test system: not listed separately
# Assay: Cytotoxicity against human K562/Dox cells assessed as reduction in cell viability at 1 to 3 uM after 72 hrs by MTT assay
# Type: cell-based
# Settings: not given
# Procedure, shortened: (§2)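 Exponentially growing cells (3×10^5 cells/mL) seeded at 10^4 cells/well and exposed to compound at 1.0 and 3.0 μM (diluted from 10^-2 M DMSO stocks in complete medium) for 72 h at 37 °C, 5% CO2. MTT added for 3 h, formazan dissolved in acidified isopropanol, absorbance at 570 nm. Toxicity expressed as proliferation relative to untreated control (100%).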
row,SMILES,Activity
1,COc1cc(/C=C/C(=O)OCCOCCN(C)CCOCCOC(=O)COc2ccc(-c3cc(=O)c4ccccc4o3)cc2)cc(OC)c1OC,Non-Toxic
2,COc1cc(/C=C/C(=O)OCCOCCNCCOCCOC(=O)COc2ccc(-c3cc(=O)c4ccccc4o3)cc2)cc(OC)c1OC,Non-Toxic
3,COc1cc(/C=C/C(=O)OCCCN(C)CCCOC(=O)c2cc(=O)c3c(O)cc(O)cc3o2)cc(OC)c1OC,Non-Toxic
4,COc1cc(/C=C/C(=O)OCCCCCN(C)CCCCCOC(=O)COc2ccc(-c3cc(=O)c4ccccc4o3)cc2)cc(OC)c1OC,Non-Toxic

# Species on record: Homo sapiens
# Assay: Inhibition of P-gp in human K562/Dox cells assessed as nuclear accumulation of pirarubicin at 10^-5 M by spectrofluorometric assay relative to control
# Type: cell-based
# Settings: not given
row,SMILES,Efficacy [%]
1,COc1cc(/C=C/C(=O)OCCCN(C)CCCOC(=O)c2cc(=O)c3c(O)cc(O)cc3o2)cc(OC)c1OC,4 to 30
2,COc1cc(/C=C/C(=O)OCCCN(C)CCCOC(=O)c2cc(=O)c3c(OC)cccc3o2)cc(OC)c1OC,4 to 30
3,COc1cc(/C=C/C(=O)OCCCN(C)CCCOC(=O)c2cc(=O)c3c(O)cccc3o2)cc(OC)c1OC,4 to 30
4,COc1cc(/C=C/C(=O)OCCCN(C)CCCOC(=O)COc2ccc(-c3cc(=O)c4c(O)cc(O)cc4o3)cc2)cc(OC)c1OC,4 to 30
5,COc1cc(OC)c2c(=O)cc(C(=O)OCCCN(C)CCCOC(=O)/C=C/c3cc(OC)c(OC)c(OC)c3)oc2c1,4 to 30

# Test system: K562
# Assay: Cytotoxicity against human K562 cells assessed as reduction in cell viability at 1 to 3 uM after 72 hrs by MTT assay
# Type: cell-based
# Settings: k562, 72 h
# Procedure, shortened: as §2
row,SMILES,Activity
1,COc1cc(/C=C/C(=O)OCCOCCN(C)CCOCCOC(=O)COc2ccc(-c3cc(=O)c4ccccc4o3)cc2)cc(OC)c1OC,Non-Toxic
2,COc1cc(/C=C/C(=O)OCCOCCNCCOCCOC(=O)COc2ccc(-c3cc(=O)c4ccccc4o3)cc2)cc(OC)c1OC,Non-Toxic
3,COc1cc(/C=C/C(=O)OCCCN(C)CCCOC(=O)c2cc(=O)c3c(O)cc(O)cc3o2)cc(OC)c1OC,Non-Toxic
4,COc1cc(/C=C/C(=O)OCCCCCN(C)CCCCCOC(=O)COc2ccc(-c3cc(=O)c4ccccc4o3)cc2)cc(OC)c1OC,Non-Toxic
